Activity calls are given as the source filed them. No cut-off for these calls is given here. Bridge positions count the residues as written; N and C are the ends. Peptide text beside a SMILES is read from it.
Assays:
[1] = Stability of the compound in phosphate buffer assessed as compound remaining at pH 7.4 after 15 mins by LC-MS-MS analysis in presence of trypsin; assay type: ADME; details: phosphate buffer with trypsin, read-out: Stability
[2] = Apparent passive permeability across apical to basolateral side in human Caco2 cells at 10 uM after 30 to 60 mins by LC/MS analysis; assay type: ADME, cell-based; details: Caco-2
[3] = Half life in human at 3.3 pmol/kg/min, iv administered as infusion; assay type: ADME, organism-based; details: in vivo
[4] = target: T1, Vasoactive intestinal polypeptide receptor 2 (Homo sapiens, UniProt P41587); experiment: Agonist activity at human VPAC2 expressed in CHO Flp-in cells assessed as accumulation of cAMP after 30 mins by TR-FRET assay; assay type: functional, cell-based
T1 sequence (P41587 whole entry): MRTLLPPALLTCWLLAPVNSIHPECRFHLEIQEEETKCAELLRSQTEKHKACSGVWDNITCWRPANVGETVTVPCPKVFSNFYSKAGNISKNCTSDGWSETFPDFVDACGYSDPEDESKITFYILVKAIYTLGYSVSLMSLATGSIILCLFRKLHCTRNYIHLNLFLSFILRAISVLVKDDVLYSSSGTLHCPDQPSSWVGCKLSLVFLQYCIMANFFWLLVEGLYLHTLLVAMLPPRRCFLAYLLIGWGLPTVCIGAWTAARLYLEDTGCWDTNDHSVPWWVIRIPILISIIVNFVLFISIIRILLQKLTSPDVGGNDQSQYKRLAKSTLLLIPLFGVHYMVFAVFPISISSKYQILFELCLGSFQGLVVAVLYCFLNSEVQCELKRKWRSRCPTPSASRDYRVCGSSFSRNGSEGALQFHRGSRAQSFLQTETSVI

Pancreatic islet [5] = experiment: Induction of 8 mM glucose-induced insulin secretion in Han Wistar rat pancreatic islets at 10 to 100 nM after 2 hrs by HTRF assay; assay type: functional
In short: (§1)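 Isolated rat pancreatic islets were incubated with peptide in 8 mM glucose, and insulin secretion was measured. Data are mean ±SE (n > 3), and significance was tested against vehicle-treated samples.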

Pancreatic islet [6] = experiment: Induction of 8 mM glucose-induced insulin secretion in Han Wistar rat pancreatic islets at 100 nM after 2 hrs by HTRF assay; assay type: functional; in short: as §1
Pancreatic islet [7] = experiment: Induction of 8 mM glucose-induced insulin secretion in Han Wistar rat pancreatic islets after 2 hrs by HTRF assay; assay type: functional
In short: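 Isolated rat pancreatic islets were incubated with 8 mM glucose plus peptide over a range of concentrations, and secreted insulin was measured. Data are mean (±SE), n > 3, and were compared with vehicle-treated samples (p < 0.05, 0.01, 0.001).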

Pancreatic islet [8] = experiment: Induction of 8 mM glucose-induced insulin secretion in Han Wistar rat pancreatic islets at 1 to 100 nM after 2 hrs by HTRF assay; assay type: functional; in short: as §1

| remaining at 0.25 h [1] [%] | Papp A→B at 10 µM [2] [×10⁻⁶ cm/s] | EC50 [4] [nM] | Compound | other results |
| --- | --- | --- | --- | --- |
| 1.5 | < 0.1 | 0.049 | CC[C@H](C)[C@H](NC(=O)[C@H](CO)NC(=O)[C@H](CC(N)=O)NC(=O)[C@H](CC(C)C)NC(=O)[C@H](Cc1ccc(O)cc1)NC(=O)[C@H](CCCCN)NC(=O)[C@H](CCCCN)NC(=O)[C@@H](NC(=O)[C@H](C)NC(=O)[C@]1(C)CCCC/C=C\CCCC[C@](C)(NC(=O)[C@H](CCCNC(=N)N)NC(=O)[C@@H](NC(=O)[C@H](Cc2ccc(O)cc2)NC(=O)[C@H](CC(N)=O)NC(=O)[C@H](CC(=O)O)NC(=O)[C@@H](NC(=O)[C@H](Cc2ccccc2)NC(=O)[C@@H](NC(=O)[C@H](C)NC(=O)[C@H](CC(=O)O)NC(=O)[C@H](CO)NC(=O)[C@@H](N)Cc2cnc[nH]2)C(C)C)[C@@H](C)O)[C@@H](C)O)C(=O)N[C@@H](CCCNC(=N)N)C(=O)N[C@@H](CCCCN)C(=O)N[C@@H](CCC(N)=O)C(=O)N1)C(C)C)C(=O)N[C@@H](CC(C)C)C(=O)N[C@@H](CC(N)=O)C(=O)NCC(=O)N[C@@H](CCCCN)C(=O)O | Activity (Pancreatic islet [5]): Active |
|  |  |  | C=CCCC[C@](C)(NC(=O)[C@H](CCC(N)=O)NC(=O)[C@H](CCCCN)NC(=O)[C@H](CCCNC(=N)N)NC(=O)[C@](C)(CCCC=C)NC(=O)[C@H](CCCNC(=N)N)NC(=O)[C@@H](NC(=O)[C@H](Cc1ccc(O)cc1)NC(=O)[C@H](CC(N)=O)NC(=O)[C@H](CC(=O)O)NC(=O)[C@@H](NC(=O)[C@H](Cc1ccccc1)NC(=O)[C@@H](NC(=O)[C@H](C)NC(=O)[C@H](CC(=O)O)NC(=O)[C@H](CO)NC(=O)[C@@H](N)Cc1cnc[nH]1)C(C)C)[C@@H](C)O)[C@@H](C)O)C(=O)N[C@@H](C)C(=O)N[C@H](C(=O)N[C@@H](CCCCN)C(=O)N[C@@H](CCCCN)C(=O)N[C@@H](Cc1ccc(O)cc1)C(=O)N[C@@H](CC(C)C)C(=O)N[C@@H](CC(N)=O)C(=O)N[C@@H](CO)C(=O)N[C@H](C(=O)N[C@@H](CC(C)C)C(=O)N[C@@H](CC(N)=O)C(=O)NCC(=O)N[C@@H](CCCCN)C(=O)O)[C@@H](C)CC)C(C)C | Activity (Pancreatic islet [6]): Active |
|  |  |  | CC[C@H](C)[C@H](NC(=O)[C@H](CO)NC(=O)[C@H](CC(N)=O)NC(=O)[C@H](CC(C)C)NC(=O)[C@H](Cc1ccc(O)cc1)NC(=O)[C@H](CCCCN)NC(=O)[C@H](CCCCN)NC(=O)[C@@H](NC(=O)[C@H](C)NC(=O)[C@H](CCSC)NC(=O)[C@H](CCC(N)=O)NC(=O)[C@H](CCCCN)NC(=O)[C@H](CCCNC(=N)N)NC(=O)[C@H](CC(C)C)NC(=O)[C@H](CCCNC(=N)N)NC(=O)[C@@H](NC(=O)[C@H](Cc1ccc(O)cc1)NC(=O)[C@H](CC(N)=O)NC(=O)[C@H](CC(=O)O)NC(=O)[C@@H](NC(=O)[C@H](Cc1ccccc1)NC(=O)[C@@H](NC(=O)[C@H](C)NC(=O)[C@H](CC(=O)O)NC(=O)[C@H](CO)NC(=O)[C@@H](N)Cc1cnc[nH]1)C(C)C)[C@@H](C)O)[C@@H](C)O)C(C)C)C(=O)N[C@@H](CC(C)C)C(=O)N[C@@H](CC(N)=O)C(=O)O | Activity (Pancreatic islet [7]): Dose-dependent effect |
|  |  |  | CC[C@H](C)[C@H](NC(=O)[C@H](Cc1ccccc1)NC(=O)[C@H](CCC(=O)O)NC(=O)[C@H](CCCCN)NC(=O)[C@H](C)NC(=O)[C@H](C)NC(=O)[C@H](CCC(N)=O)NC(=O)CNC(=O)[C@H](CCC(=O)O)NC(=O)[C@H](CC(C)C)NC(=O)[C@H](Cc1ccc(O)cc1)NC(=O)[C@H](CO)NC(=O)[C@H](CO)NC(=O)[C@@H](NC(=O)[C@H](CC(=O)O)NC(=O)[C@H](CO)NC(=O)[C@@H](NC(=O)[C@H](Cc1ccccc1)NC(=O)[C@@H](NC(=O)CNC(=O)[C@H](CCC(=O)O)NC(=O)[C@H](C)NC(=O)[C@@H](N)Cc1c[nH]cn1)[C@@H](C)O)[C@@H](C)O)C(C)C)C(=O)N[C@@H](C)C(=O)N[C@@H](Cc1c[nH]c2ccccc12)C(=O)N[C@@H](CC(C)C)C(=O)N[C@H](C(=O)N[C@@H](CCCCN)C(=O)NCC(=O)N[C@@H](CCCN=C(N)N)C(=O)NCC(=O)O)C(C)C | Activity (Pancreatic islet [7]): Dose-dependent effect |
| 0.4 | < 0.1 | 0.1 | CC[C@H](C)[C@H](NC(=O)[C@H](CO)NC(=O)[C@H](CC(N)=O)NC(=O)[C@H](CC(C)C)NC(=O)[C@H](Cc1ccc(O)cc1)NC(=O)[C@@H]1CCCCNC(=O)CC[C@H](NC(=O)[C@H](CCC(N)=O)NC(=O)[C@H](CCCCN)NC(=O)[C@H](CCCNC(=N)N)NC(=O)[C@H](CC(C)C)NC(=O)[C@H](CCCNC(=N)N)NC(=O)[C@@H](NC(=O)[C@H](Cc2ccc(O)cc2)NC(=O)[C@H](CC(N)=O)NC(=O)[C@H](CC(=O)O)NC(=O)[C@@H](NC(=O)[C@H](Cc2ccccc2)NC(=O)[C@@H](NC(=O)[C@H](C)NC(=O)[C@H](CC(=O)O)NC(=O)[C@H](CO)NC(=O)[C@@H](N)Cc2cnc[nH]2)C(C)C)[C@@H](C)O)[C@@H](C)O)C(=O)N[C@@H](C)C(=O)N[C@@H](C(C)C)C(=O)N[C@@H](CCCCN)C(=O)N1)C(=O)N[C@@H](CC(C)C)C(=O)N[C@@H](CC(N)=O)C(=O)NCC(=O)N[C@@H](CCCCN)C(=O)O (H-HSDAVFTDNYTRLRKQEAVKKYLNSILNGK-OH; lactam 17-21) | Activity (Pancreatic islet [5]): Active |
| 0.9 | < 0.1 | 0.38 | H-HSDAVFTDNYTRLRKQEAVKKYLNSILNGK-OH | Activity (Pancreatic islet [6]): Active |
|  |  |  | H-HSDAVFTDNYTRLRKQIAVKKYLNSILNGK-OH | Activity (Pancreatic islet [8]): Active |

| Compound | remaining at 0.25 h [1] [%] | Papp A→B at 10 µM [2] [×10⁻⁶ cm/s] | EC50 [4] [nM] | other results |
| --- | --- | --- | --- | --- |
| CC[C@H](C)[C@H](NC(=O)[C@H](CO)NC(=O)[C@H](CC(N)=O)NC(=O)[C@H](CC(C)C)NC(=O)[C@H](Cc1ccc(O)cc1)NC(=O)[C@H](CCCCN)NC(=O)[C@H](CCCCN)NC(=O)[C@@H](NC(=O)[C@H](C)NC(=O)[C@H](CCSC)NC(=O)[C@H](CCC(N)=O)NC(=O)[C@H](CCCCN)NC(=O)[C@H](CCCN=C(N)N)NC(=O)[C@H](CC(C)C)NC(=O)[C@H](CCCN=C(N)N)NC(=O)[C@@H](NC(=O)[C@H](Cc1ccc(O)cc1)NC(=O)[C@H](CC(N)=O)NC(=O)[C@H](CC(=O)O)NC(=O)[C@@H](NC(=O)[C@H](Cc1ccccc1)NC(=O)[C@@H](NC(=O)[C@H](C)NC(=O)[C@H](CC(=O)O)NC(=O)[C@H](CO)NC(=O)[C@@H](N)Cc1c[nH]cn1)C(C)C)[C@@H](C)O)[C@@H](C)O)C(C)C)C(=O)N[C@@H](CC(C)C)C(=O)N[C@@H](CC(N)=O)C(N)=O | 0.5 | < 0.1 |  | half-life [3]: < 1 min |
